For test [1], the target named is T1, ovine COX-1 (Ovis aries, UniProt P05979).
T1 sequence (P05979 25-600): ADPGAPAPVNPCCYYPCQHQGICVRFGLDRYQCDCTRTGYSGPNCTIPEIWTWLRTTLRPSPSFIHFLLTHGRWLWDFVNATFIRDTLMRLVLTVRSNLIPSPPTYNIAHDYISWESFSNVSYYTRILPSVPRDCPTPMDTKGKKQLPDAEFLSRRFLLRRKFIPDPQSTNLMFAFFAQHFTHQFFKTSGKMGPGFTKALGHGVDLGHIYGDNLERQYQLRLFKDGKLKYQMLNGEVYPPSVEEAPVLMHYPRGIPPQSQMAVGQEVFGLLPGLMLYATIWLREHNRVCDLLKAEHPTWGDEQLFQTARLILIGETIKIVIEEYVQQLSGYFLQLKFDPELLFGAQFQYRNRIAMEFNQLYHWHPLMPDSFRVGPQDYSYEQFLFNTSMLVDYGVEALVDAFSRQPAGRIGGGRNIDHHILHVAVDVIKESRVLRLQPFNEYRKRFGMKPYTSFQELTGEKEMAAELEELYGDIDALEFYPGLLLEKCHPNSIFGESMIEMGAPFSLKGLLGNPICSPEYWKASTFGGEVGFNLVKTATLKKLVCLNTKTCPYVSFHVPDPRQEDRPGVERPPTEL
Put plainly: In vitro cyclooxygenase. In kind it is biochemical.

In test [2] the target is T2, ovine COX-2 (Ovis aries, UniProt P79208).
T2 sequence (P79208 17-603): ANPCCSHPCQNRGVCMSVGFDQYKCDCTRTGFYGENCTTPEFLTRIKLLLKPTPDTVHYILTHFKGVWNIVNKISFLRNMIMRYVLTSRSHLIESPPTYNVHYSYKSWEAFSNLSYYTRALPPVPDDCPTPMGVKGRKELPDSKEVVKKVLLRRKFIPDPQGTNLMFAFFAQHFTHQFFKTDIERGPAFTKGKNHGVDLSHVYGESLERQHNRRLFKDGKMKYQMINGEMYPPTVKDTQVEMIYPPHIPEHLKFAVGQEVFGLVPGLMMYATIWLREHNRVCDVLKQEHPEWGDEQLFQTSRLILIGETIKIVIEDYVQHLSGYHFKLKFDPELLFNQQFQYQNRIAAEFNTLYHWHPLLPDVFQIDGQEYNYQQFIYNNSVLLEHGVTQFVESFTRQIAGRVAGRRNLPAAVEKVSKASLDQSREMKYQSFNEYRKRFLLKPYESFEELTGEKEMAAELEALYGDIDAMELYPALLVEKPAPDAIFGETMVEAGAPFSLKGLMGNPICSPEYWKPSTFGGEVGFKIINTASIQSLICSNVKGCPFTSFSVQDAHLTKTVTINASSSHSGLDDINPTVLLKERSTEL
Description: In vitro cyclooxygenase. In kind it is biochemical. The conditions noted are these: for Selectivity index (SI): COX-1 IC50/COX-2 IC50.

For test [3], the system named is carrageenan-induced rat paw edema. Description: Carrageenan-induced rat paw edema model. The conditions noted are these: 10 mg kg−1 po, n = 4; for Edema inhibition %, 1 h / Edema thickness ± SEM, 1 h: 1 h after carrageenan injection; for Edema inhibition %, 3 h / Edema thickness ± SEM, 3 h: 3 h after carrageenan injection; for Edema inhibition %, 6 h / Edema thickness ± SEM, 6 h: 6 h after carrageenan injection. In kind it is in vivo. The gist of the method:
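Rats were dosed orally with test compound (10 mg kg−1) in 5% aqueous DMSO (v/v). […] Thirty minutes after dosing, 0.02 ml of 1% carrageenan was injected sub-plantar. Paw thickness was measured 1, 3 and 6 h after injection, and edema inhibition % was calculated from paw thickness.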
(In the carrageenan paw model, swelling and tenderness develop within hours.)

For the compound `CS(=O)(=O)c1ccc(-c2nc3ccccc3n2CC(=O)N/N=C/c2ccccc2)cc1` [11a, (E)-N′-Benzylidene-2-(2-(4-(methylsulfonyl)phenyl)-1H-benzo[d]imidazol-1-yl) acetohydrazide], the IC50 in test [1] was 9.87 µM. Moreover, in test [2], inhibition was half-maximal at 0.19 µM (IC50) and the “Selectivity index (SI)” value was 52. In test [3], the “Edema inhibition %, 1 h” value amounted to 60%; the “Edema thickness ± SEM, 1 h” value is given as 1.048 ± 0.027 mm; the “Edema inhibition %, 3 h” value stood at 64%; the “Edema thickness ± SEM, 3 h” value was determined as 0.812 ± 0.037 mm. In test [3], the “Edema inhibition %, 6 h” value is reported as 69% and the “Edema thickness ± SEM, 6 h” value is reported as 0.578 ± 0.049 mm.

Compound `COc1ccc(/C=N/NC(=O)Cn2c(-c3ccc(S(C)(=O)=O)cc3)nc3ccccc32)cc1` [11c, (E)-N′-(4-Methoxybenzylidene)-2-(2-(4-(methylsulfonyl)phenyl)-1H-benzo[d]imidazol-1-yl) acetohydrazide] gave an IC50 in test [1] of 11.3 µM. Also, in test [2], the IC50 was 0.11 µM and the “Selectivity index (SI)” value is 103. For the same compound, in test [3], the “Edema inhibition %, 1 h” value is 81%; the “Edema thickness ± SEM, 1 h” value came out at 0.487 ± 0.019 mm; the “Edema inhibition %, 3 h” value is reported as 92%; the “Edema thickness ± SEM, 3 h” value came to 0.181 ± 0.013 mm. Moreover, in test [3], the “Edema inhibition %, 6 h” value turned out to be 93% and the “Edema thickness ± SEM, 6 h” value came out at 0.130 ± 0.010 mm.

On to `CS(=O)(=O)c1ccc(-c2nc3ccccc3n2CC(=O)N/N=C/c2ccc(F)cc2)cc1` [11d, (E)-N′-(4-Fluorobenzylidene)-2-(2-(4-(methylsulfonyl)phenyl)-1H-benzo[d]imidazol-1-yl) acetohydrazide], for which, in test [1], the IC50 is 10.2 µM. Also, in test [2], it took 0.12 µM to reach half-maximal inhibition (IC50) and the “Selectivity index (SI)” value is given as 85. Besides, in test [3], the “Edema inhibition %, 3 h” value amounted to 81%; the “Edema thickness ± SEM, 3 h” value was determined as 0.427 ± 0.017 mm; the “Edema inhibition %, 6 h” value came out at 90%; the “Edema thickness ± SEM, 6 h” value is 0.183 ± 0.014 mm.

For `CS(=O)(=O)c1ccc(-c2nc3cc(Cl)ccc3n2CC(=O)N/N=C/c2ccc(Cl)cc2)cc1` [11f, (E)-N′-(4-Chlorobenzylidene)-2-(5-chloro-2-(4-(methylsulfonyl)phenyl)-1H-benzo[d]imidazol-1-yl) acetohydrazide], 10.2 µM corresponded to half-maximal inhibition in test [1] (IC50). For the same compound, in test [2], the half-inhibitory concentration (IC50) turned out to be 0.13 µM and the “Selectivity index (SI)” value is 79. Further, in test [3], the “Edema inhibition %, 1 h” value was found to be 78%; the “Edema thickness ± SEM, 1 h” value was 0.577 ± 0.020 mm; the “Edema inhibition %, 3 h” value was 80%; the “Edema thickness ± SEM, 3 h” value was 0.449 ± 0.008 mm. In addition, in test [3], the “Edema inhibition %, 6 h” value was 90% and the “Edema thickness ± SEM, 6 h” value was 0.191 ± 0.011 mm.

As to `COc1ccc(/C=N/NC(=O)Cn2c(-c3ccc(S(C)(=O)=O)cc3)nc3cc(Cl)ccc32)cc1` [11g, (E)-N′-(4-Methoxybenzylidene)-2-(5-chloro-2-(4-(methylsulfonyl)phenyl)-1H-benzo[d]imidazol-1-yl) acetohydrazide], in test [1], inhibition was half-maximal at 8.74 µM (IC50). In test [2], the IC50 is 0.13 µM and the “Selectivity index (SI)” value was 67. Further, in test [3], the “Edema inhibition %, 1 h” value is reported as 61%; the “Edema thickness ± SEM, 1 h” value was 1.017 ± 0.007 mm; the “Edema inhibition %, 3 h” value is listed as 65%; the “Edema thickness ± SEM, 3 h” value was found to be 0.785 ± 0.018 mm. Also, in test [3], the “Edema inhibition %, 6 h” value is reported as 78% and the “Edema thickness ± SEM, 6 h” value turned out to be 0.410 ± 0.018 mm.

In the case of `CS(=O)(=O)c1ccc(-c2nc3cc(Cl)ccc3n2CC(=O)N/N=C/c2ccc(F)cc2)cc1` [11h, (E)-N′-(4-Fluorobenzylidene)-2-(5-chloro-2-(4-(methylsulfonyl)phenyl)-1H-benzo[d]imidazol-1-yl) acetohydrazide], the IC50 in test [1] was 7.98 µM. In test [2], the IC50 was determined as 0.22 µM and the “Selectivity index (SI)” value was determined as 36. Further, in test [3], the “Edema inhibition %, 1 h” value was found to be 50%; the “Edema thickness ± SEM, 1 h” value is on record as 1.30 ± 0.079 mm; the “Edema inhibition %, 3 h” value was 52%; the “Edema thickness ± SEM, 3 h” value was determined as 1.063 ± 0.020 mm. In test [3], the “Edema inhibition %, 6 h” value was determined as 60% and the “Edema thickness ± SEM, 6 h” value worked out at 0.754 ± 0.026 mm.

In test [1], `Cc1ccc2c(c1)nc(-c1ccc(S(C)(=O)=O)cc1)n2CC(=O)N/N=C/c1ccc(Cl)cc1` [11j, (E)-N′-(4-Chlorobenzylidene)-2-(5-methyl-2-(4-(methylsulfonyl)phenyl)-1H-benzo[d]imidazol-1-yl) acetohydrazide] showed an IC50 of 11.2 µM. In test [2], the 50% inhibitory concentration (IC50) was 0.11 µM and the “Selectivity index (SI)” value came to 102. Further, in test [3], the “Edema inhibition %, 1 h” value was 81%; the “Edema thickness ± SEM, 1 h” value is 0.505 ± 0.022 mm; the “Edema inhibition %, 3 h” value was 91%; the “Edema thickness ± SEM, 3 h” value was determined as 0.194 ± 0.018 mm. In test [3], the “Edema inhibition %, 6 h” value amounted to 93% and the “Edema thickness ± SEM, 6 h” value is listed as 0.129 ± 0.008 mm.

`Cc1ccc2c(c1)nc(-c1ccc(S(C)(=O)=O)cc1)n2CC(=O)N/N=C/c1ccc(F)cc1` [11l, (E)-N′-(4-Fluorobenzylidene)-2-(5-methyl-2-(4-(methylsulfonyl)phenyl)-1H-benzo[d]imidazol-1-yl) acetohydrazide] showed an IC50 in test [1] of 7.96 µM. Besides, in test [2], the IC50 amounted to 0.34 µM and the “Selectivity index (SI)” value was 23. Moreover, in test [3], the “Edema inhibition %, 1 h” value was 47%; the “Edema thickness ± SEM, 1 h” value worked out at 1.378 ± 0.009 mm; the “Edema inhibition %, 3 h” value is 51%; the “Edema thickness ± SEM, 3 h” value was 1.102 ± 0.086 mm. Besides, in test [3], the “Edema inhibition %, 6 h” value turned out to be 55% and the “Edema thickness ± SEM, 6 h” value came out at 0.860 ± 0.010 mm.

For the compound `C/C(=N\NC(=O)Cn1c(-c2ccc(S(C)(=O)=O)cc2)nc2ccccc21)c1ccccc1` [12a, (E)-2-(2-(4-(Methylsulfonyl)phenyl)-1H-benzo[d]imidazol-1-yl)-N′-(1-phenylethylidene) acetohydrazide], the IC50 in test [1] was 8.97 µM. In test [2], the IC50 was found to be 0.28 µM and the “Selectivity index (SI)” value was determined as 32. Further, in test [3], the “Edema inhibition %, 1 h” value is 50%; the “Edema thickness ± SEM, 1 h” value stood at 1.308 ± 0.101 mm; the “Edema inhibition %, 3 h” value is on record as 54%; the “Edema thickness ± SEM, 3 h” value was found to be 1.017 ± 0.024 mm. Also, in test [3], the “Edema inhibition %, 6 h” value came out at 60% and the “Edema thickness ± SEM, 6 h” value stood at 0.766 ± 0.006 mm.

For `C/C(=N\NC(=O)Cn1c(-c2ccc(S(C)(=O)=O)cc2)nc2ccccc21)c1ccc(Cl)cc1` [12b, (E)-N′-(1-(4-Chlorophenyl)ethylidene)-2-(2-(4-(methylsulfonyl)phenyl)-1H-benzo[d]imidazol-1-yl) acetohydrazide], in test [1], inhibition was half-maximal at 12.5 µM (IC50). In test [2], 0.1 µM corresponded to half-maximal inhibition (IC50) and the “Selectivity index (SI)” value is 125. In test [3], the “Edema inhibition %, 1 h” value amounted to 80%; the “Edema thickness ± SEM, 1 h” value was 0.522 ± 0.009 mm; the “Edema inhibition %, 3 h” value is listed as 89%; the “Edema thickness ± SEM, 3 h” value was determined as 0.240 ± 0.014 mm. In addition, in test [3], the “Edema inhibition %, 6 h” value was determined as 95% and the “Edema thickness ± SEM, 6 h” value was found to be 0.104 ± 0.005 mm.

Consider `C/C(=N\NC(=O)Cn1c(-c2ccc(S(C)(=O)=O)cc2)nc2cc(C)ccc21)c1ccc(Cl)cc1` [12f, (E)-N′-(1-(4-Chlorophenyl)ethylidene)-2-(5-methyl-2-(4-(methylsulfonyl)phenyl)-1H-benzo[d]imidazol-1-yl) acetohydrazide], for which the midpoint of inhibition in test [1], the IC50, lay at 10.9 µM. Further, in test [2], half-maximal inhibition (IC50) required 0.19 µM and the “Selectivity index (SI)” value was found to be 57. In addition, in test [3], the “Edema inhibition %, 1 h” value was 60%; the “Edema thickness ± SEM, 1 h” value was determined as 1.038 ± 0.014 mm; the “Edema inhibition %, 3 h” value is 64%; the “Edema thickness ± SEM, 3 h” value is given as 0.801 ± 0.013 mm. Besides, in test [3], the “Edema inhibition %, 6 h” value stood at 70% and the “Edema thickness ± SEM, 6 h” value was 0.563 ± 0.012 mm.

A word on the IC50: it is the point on the concentration scale where inhibition reaches its midpoint. Read a low IC50 as greater potency in that assay.

These data come from paper PMC9037807 (RSC Advances, 2021).
